According to the M2OR odorant receptor database:
Positions count from the first letter of the chain named.

Columns and labels:
Conditions in all cases: stereoisomer not certain
A0A140T8K0 = test system: T1, A0A140T8K0
T1 sequence (whole entry): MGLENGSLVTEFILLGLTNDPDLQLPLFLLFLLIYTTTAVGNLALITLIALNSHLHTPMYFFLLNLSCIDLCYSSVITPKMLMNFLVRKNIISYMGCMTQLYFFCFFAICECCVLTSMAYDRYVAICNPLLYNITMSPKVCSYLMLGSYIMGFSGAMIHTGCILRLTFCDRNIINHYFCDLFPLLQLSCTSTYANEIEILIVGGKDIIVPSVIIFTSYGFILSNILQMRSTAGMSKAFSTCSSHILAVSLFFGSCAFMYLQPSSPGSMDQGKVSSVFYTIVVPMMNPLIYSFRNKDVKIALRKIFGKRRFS
Method in brief: (§1)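 Assay methods differ from source to source, frequently being transient luciferase assays in mammalian cell lines. For each receptor–molecule pair, the label responsive (active) applies when the original authors judged the measured signal statistically different from baseline, and non-responsive (inactive) applies otherwise.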

A0A140T8K4 = test system: T2, A0A140T8K4
T2 sequence (whole entry): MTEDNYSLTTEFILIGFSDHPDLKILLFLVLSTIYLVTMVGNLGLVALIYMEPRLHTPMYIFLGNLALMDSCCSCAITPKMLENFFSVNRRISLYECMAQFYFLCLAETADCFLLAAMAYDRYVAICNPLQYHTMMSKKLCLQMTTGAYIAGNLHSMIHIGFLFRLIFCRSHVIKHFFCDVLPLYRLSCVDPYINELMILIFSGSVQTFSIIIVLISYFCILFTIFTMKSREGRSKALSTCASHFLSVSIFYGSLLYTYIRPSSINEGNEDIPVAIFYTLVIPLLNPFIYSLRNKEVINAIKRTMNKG
Method in brief: as §1

A0A2J8MY22 = test system: T3, A0A2J8MY22
T3 sequence (whole entry): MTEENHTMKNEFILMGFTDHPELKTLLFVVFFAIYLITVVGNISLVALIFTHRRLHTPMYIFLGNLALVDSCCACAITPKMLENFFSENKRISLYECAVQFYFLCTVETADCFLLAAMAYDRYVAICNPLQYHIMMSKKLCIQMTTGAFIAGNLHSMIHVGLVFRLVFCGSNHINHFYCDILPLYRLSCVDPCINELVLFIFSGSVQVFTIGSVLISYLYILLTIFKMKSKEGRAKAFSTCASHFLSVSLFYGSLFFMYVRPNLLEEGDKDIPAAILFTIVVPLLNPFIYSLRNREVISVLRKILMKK
Method in brief: as §1

A0A2R8ZIW4 = test system: T4, A0A2R8ZIW4
T4 sequence (whole entry): T3 sequence (whole entry) with V39I, I280V
Method in brief: as §1

A0A3Q7SVK8 = test system: T5, A0A3Q7SVK8
T5 sequence (whole entry): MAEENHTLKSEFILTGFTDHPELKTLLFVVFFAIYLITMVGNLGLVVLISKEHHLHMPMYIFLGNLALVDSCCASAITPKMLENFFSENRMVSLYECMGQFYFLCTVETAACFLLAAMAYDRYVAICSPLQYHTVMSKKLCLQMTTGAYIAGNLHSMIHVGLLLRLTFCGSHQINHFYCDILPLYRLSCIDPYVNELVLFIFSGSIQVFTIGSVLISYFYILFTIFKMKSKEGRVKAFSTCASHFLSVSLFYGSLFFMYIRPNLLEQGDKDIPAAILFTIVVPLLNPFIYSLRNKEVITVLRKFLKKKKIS
Method in brief: as §1

A0A6P3DZI2 = test system: T6, A0A6P3DZI2
T6 sequence (whole entry): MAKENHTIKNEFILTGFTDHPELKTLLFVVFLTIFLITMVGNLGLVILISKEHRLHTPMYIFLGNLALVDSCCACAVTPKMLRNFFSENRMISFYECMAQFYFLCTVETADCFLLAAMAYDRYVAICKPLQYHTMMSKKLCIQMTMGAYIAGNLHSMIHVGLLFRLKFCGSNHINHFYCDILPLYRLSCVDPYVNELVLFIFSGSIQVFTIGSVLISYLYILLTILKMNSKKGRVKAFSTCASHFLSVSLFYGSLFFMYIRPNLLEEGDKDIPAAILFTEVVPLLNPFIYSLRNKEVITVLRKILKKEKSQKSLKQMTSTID
Method in brief: as §1

A0A6P6H1F7 = test system: T7, A0A6P6H1F7
T7 sequence (whole entry): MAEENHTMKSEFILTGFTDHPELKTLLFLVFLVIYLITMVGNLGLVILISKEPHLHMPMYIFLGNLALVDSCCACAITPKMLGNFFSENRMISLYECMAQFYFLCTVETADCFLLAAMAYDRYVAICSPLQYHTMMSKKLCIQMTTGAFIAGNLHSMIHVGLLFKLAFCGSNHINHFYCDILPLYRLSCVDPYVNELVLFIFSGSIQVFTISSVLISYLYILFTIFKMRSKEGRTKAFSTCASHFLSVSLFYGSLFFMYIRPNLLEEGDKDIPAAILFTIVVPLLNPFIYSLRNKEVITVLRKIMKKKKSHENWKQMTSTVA
Method in brief: as §1

O10A6 = test system: T8, O10A6
T8 sequence (whole entry): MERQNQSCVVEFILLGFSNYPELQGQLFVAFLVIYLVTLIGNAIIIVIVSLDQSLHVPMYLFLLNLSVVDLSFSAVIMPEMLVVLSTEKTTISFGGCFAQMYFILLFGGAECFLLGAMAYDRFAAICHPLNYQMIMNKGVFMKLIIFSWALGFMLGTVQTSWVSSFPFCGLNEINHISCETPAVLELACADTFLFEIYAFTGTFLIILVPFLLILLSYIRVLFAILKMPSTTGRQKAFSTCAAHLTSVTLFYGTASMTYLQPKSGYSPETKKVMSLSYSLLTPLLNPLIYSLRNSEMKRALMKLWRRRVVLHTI
Method in brief: as §1

O10A2 H43R H207R K258T = test system: T9, O10A2 H43R H207R K258T
T9 sequence (whole entry): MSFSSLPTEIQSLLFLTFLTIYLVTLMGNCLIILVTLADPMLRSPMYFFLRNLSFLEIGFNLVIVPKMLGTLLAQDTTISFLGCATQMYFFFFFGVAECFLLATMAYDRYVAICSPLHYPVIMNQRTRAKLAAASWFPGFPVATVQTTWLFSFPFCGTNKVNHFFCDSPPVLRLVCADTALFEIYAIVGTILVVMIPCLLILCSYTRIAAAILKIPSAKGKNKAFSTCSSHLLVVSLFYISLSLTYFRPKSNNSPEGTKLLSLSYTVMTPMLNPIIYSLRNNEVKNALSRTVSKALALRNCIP
Method in brief: as §1

O10A3 C8G = test system: T10, O10A3 C8G
T10 sequence (whole entry): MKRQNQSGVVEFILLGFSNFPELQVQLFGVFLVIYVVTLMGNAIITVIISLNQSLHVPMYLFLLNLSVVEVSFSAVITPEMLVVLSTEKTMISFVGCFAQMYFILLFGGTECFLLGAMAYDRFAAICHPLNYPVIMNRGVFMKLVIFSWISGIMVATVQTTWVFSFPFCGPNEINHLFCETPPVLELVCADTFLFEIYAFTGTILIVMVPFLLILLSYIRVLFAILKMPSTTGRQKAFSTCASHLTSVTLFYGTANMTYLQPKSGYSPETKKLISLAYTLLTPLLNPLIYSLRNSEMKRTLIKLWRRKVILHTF
Method in brief: as §1

O10AD G65C = test system: T11, O10AD G65C
T11 sequence (whole entry): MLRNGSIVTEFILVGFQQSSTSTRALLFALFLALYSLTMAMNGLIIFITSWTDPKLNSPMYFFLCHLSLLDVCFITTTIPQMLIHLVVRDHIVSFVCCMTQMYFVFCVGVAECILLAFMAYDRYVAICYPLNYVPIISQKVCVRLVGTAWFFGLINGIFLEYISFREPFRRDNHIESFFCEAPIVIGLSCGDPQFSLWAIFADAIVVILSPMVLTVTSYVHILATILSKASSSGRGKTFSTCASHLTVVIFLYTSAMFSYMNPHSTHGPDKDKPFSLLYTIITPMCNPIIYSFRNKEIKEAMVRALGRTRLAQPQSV
Method in brief: as §1

O10D3 V134A R197K = test system: T12, O10D3 V134A R197K
T12 sequence (whole entry): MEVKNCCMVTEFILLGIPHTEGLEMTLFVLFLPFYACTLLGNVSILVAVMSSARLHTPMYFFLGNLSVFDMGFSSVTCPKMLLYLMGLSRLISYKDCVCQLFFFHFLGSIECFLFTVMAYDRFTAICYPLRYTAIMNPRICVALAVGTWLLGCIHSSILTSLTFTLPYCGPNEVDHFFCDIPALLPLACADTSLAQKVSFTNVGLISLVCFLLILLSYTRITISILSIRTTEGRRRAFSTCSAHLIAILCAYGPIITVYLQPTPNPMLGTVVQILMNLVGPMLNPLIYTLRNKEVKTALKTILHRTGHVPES
Method in brief: as §1

O10G4 L24P V195E = test system: T13, O10G4 L24P V195E
T13 sequence (whole entry): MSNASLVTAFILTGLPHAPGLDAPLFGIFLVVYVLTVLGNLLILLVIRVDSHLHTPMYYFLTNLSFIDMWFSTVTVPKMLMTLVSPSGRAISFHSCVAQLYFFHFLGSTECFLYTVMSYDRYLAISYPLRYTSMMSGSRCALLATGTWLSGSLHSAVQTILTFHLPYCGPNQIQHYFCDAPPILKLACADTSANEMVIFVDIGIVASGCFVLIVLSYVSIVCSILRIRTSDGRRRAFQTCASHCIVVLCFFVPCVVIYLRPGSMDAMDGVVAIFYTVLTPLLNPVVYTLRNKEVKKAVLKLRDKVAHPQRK
Method in brief: as §1

O10G7 A18V P19Q G20A = test system: T14, O10G7 A18V P19Q G20A
T14 sequence (whole entry): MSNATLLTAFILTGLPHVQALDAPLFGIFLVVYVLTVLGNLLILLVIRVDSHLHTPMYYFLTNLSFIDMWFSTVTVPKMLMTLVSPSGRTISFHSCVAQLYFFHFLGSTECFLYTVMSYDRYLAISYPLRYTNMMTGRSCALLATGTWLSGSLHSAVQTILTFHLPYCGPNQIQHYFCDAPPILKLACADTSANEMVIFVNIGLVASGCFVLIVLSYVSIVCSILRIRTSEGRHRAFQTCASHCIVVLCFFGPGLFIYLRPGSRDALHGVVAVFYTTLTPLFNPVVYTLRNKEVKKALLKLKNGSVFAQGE
Method in brief: as §1

O10G7 I28V = test system: T15, O10G7 I28V
T15 sequence (whole entry): T14 sequence (whole entry) with V18A, Q19P, A20G, I28V
Method in brief: as §1

A0A1L1SVG7 = test system: T16, A0A1L1SVG7
T16 sequence (whole entry): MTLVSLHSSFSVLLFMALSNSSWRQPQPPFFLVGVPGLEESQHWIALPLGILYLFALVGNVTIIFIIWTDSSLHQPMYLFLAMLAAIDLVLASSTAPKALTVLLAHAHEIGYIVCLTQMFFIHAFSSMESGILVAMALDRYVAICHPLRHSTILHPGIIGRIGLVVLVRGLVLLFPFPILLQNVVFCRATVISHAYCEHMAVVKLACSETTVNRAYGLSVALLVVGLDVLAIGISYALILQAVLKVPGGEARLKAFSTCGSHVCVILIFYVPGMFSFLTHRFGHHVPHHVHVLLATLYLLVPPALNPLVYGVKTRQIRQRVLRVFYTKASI
Method in brief: as §1

Measured: odorant receptor agonist call

COc1cnccn1
inactive: A0A140T8K0 | A0A140T8K4 | A0A6P3DZI2
active: A0A2J8MY22 | A0A2R8ZIW4 | A0A3Q7SVK8 | A0A6P6H1F7

CCCCC=CCCC=O
active: O10A6

C=Cc1cnccn1
inactive: A0A140T8K4 | A0A6P3DZI2
active: A0A2J8MY22 | A0A2R8ZIW4 | A0A3Q7SVK8 | A0A6P6H1F7

CC1=NC(C)C(C)S1 (stereo not drawn)
active: A0A140T8K4 | A0A2J8MY22 | A0A2R8ZIW4 | A0A3Q7SVK8 | A0A6P3DZI2 | A0A6P6H1F7
not listed: A0A140T8K0 | A0A1L1SVG7
inactive: all other assays above

CCc1nccnc1OC
active: A0A2J8MY22 | A0A2R8ZIW4 | A0A3Q7SVK8 | A0A6P6H1F7
inactive: A0A140T8K4 | A0A6P3DZI2

CCc1ncc(C)nc1CC
inactive: A0A140T8K0 | A0A140T8K4
active: A0A2J8MY22 | A0A2R8ZIW4 | A0A3Q7SVK8 | A0A6P3DZI2 | A0A6P6H1F7

CCC(C)c1nccnc1OC (stereo not drawn)
inactive: A0A140T8K0 | A0A140T8K4 | A0A6P3DZI2
active: A0A2J8MY22 | A0A2R8ZIW4 | A0A3Q7SVK8 | A0A6P6H1F7

CCCC(S)CCOC(C)=O (stereo not drawn)
inactive: O10A2 H43R H207R K258T | O10A3 C8G | O10A6 | O10AD G65C | O10D3 V134A R197K | O10G4 L24P V195E | O10G7 A18V P19Q G20A | O10G7 I28V

O=c1ccc2ccccc2o1
inactive: A0A140T8K4 | A0A1L1SVG7
